# About 960 (0.37%) of roughly 260,000 compounds were called active. Only a selection was taken, and actives are over-represented in it overall. Values without a mark were called inactive.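 The calls were made as follows: active = mean E-selectin-positive cell signal at least 10% of the positive control, reached in at least 60% of replicates, without over 20% cell loss; inconclusive = no rule given, readout overlaps actives, possibly toxicity-flagged; inactive = the rest, including those meeting only one limit.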
# Biological target: E-selectin (Homo sapiens) (UniProt P16581)
# Sequence (P16581 whole entry, looked up): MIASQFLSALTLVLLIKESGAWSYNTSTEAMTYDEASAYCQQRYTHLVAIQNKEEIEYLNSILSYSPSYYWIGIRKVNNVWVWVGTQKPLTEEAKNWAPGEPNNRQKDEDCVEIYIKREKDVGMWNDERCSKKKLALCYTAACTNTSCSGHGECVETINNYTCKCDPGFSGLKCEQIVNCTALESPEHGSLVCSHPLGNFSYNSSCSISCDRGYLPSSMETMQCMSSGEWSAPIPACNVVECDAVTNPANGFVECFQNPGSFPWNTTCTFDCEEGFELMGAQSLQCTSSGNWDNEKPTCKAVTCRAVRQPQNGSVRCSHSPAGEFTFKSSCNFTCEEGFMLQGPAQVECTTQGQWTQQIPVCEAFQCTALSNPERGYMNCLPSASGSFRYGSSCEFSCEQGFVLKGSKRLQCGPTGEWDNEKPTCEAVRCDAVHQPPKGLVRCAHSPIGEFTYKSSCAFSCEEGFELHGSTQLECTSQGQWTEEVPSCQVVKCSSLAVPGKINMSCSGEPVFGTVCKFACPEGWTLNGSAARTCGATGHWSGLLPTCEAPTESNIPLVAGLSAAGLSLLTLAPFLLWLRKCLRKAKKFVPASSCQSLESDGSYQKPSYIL
# Assay: inducers of endothelial E-selectin expression – imaging, HUVEC, immunofluorescence imaging, single point, primary screen (AID 686992);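 also: signal is the percent of cells scored E-selectin positive by PE staining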
# Conditions: at 7.58 µM, stronger effect = higher value, normalized: neutral wells 0, TNF-alpha wells 100
# Method in brief: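 Test system: HUVEC; input: 3,000 HUVEC/well; measured by: immunofluorescence imaging; read-out: % PE-positive cells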
row,Compound,activation
1,Cc1nc(N2CCC(C)CC2)c2c(C)c(C(=O)Nc3cc(F)ccc3C)sc2n1,0.651%
2,C[C@@H]1CN([C@H](C)CO)C(=O)c2cccc(NC(=O)Nc3ccccc3)c2O[C@@H]1CN(C)C(=O)NC1CCCCC1,0.168%
3,CN1C(=O)c2cc(NC(=O)C3CCOCC3)ccc2OC[C@@H]2O[C@H](CC(=O)NCc3ccccc3F)CC[C@H]21,99.5% (active)
4,COc1ccc(S(=O)(=O)N(C)C[C@H]2Oc3ccc(NC(=O)Nc4c(C)noc4C)cc3C(=O)N([C@H](C)CO)C[C@H]2C)cc1,45.3% (active)
5,COC(=O)C[C@@H]1CC[C@@H]2[C@H](COc3ccc(NC(=O)c4cccc(F)c4)cc3C(=O)N2C)O1,0.16%
6,CO[C@H]1CN(C)C(=O)c2ccc(NC(C)=O)cc2OC[C@@H](C)N(C(=O)c2ccncc2)C[C@@H]1C,0.486%
7,C[C@H]1CN([C@@H](C)CO)C(=O)Cc2cc(NC(=O)CCC(F)(F)F)ccc2O[C@H]1CN(C)C(=O)NC1CCCCC1,0.0445%
8,CC(C)C(c1nnnn1C1CCCCC1)N1CCN(C(=O)c2ccco2)CC1 (centres undefined),39.5% (active)
9,C[C@H]1CN([C@@H](C)CO)C(=O)c2cccc(NS(=O)(=O)c3cn(C)cn3)c2O[C@@H]1CN(C)C(=O)Nc1ccc(F)cc1,46.9% (active)
10,CCOC(=O)C1CSCCS(=O)(=O)N1Cc1ccc(Cl)cc1 (centres undefined),0.0275%
11,COc1ccc(C2=NN(C(=O)c3cccnc3)C(c3ccccc3)C2)cc1 (centres undefined),-2.28%
12,COc1ccc2sc(-c3ccc(N(C)C)cc3)c(C#CCO)c2c1,0.712%
13,COc1ccc(S(=O)(=O)N(C)C[C@@H]2Oc3ccc(NC(=O)Nc4c(C)noc4C)cc3C(=O)N([C@H](C)CO)C[C@@H]2C)cc1,-0.053%
14,COC(=O)C[C@@H]1CC[C@@H]2[C@@H](COc3ccc(NC(=O)C4CCOCC4)cc3C(=O)N2C)O1,0.061%
15,C[C@@H]1CN([C@@H](C)CO)C(=O)Cc2cc(NC(=O)C3CC3)ccc2O[C@@H]1CN(C)S(C)(=O)=O,-0.338%
16,O=C(c1cccnc1)N1C[C@@H]2[C@H](c3ccccc31)[C@@H](CO)N2C(=O)Nc1ccc(F)cc1,0.778%
17,COc1ccc(Sc2ccc(NC(=O)c3cccc(Cl)c3)cc2C#N)cc1,2.08%
18,CN(C)C(=O)c1ccc(-c2ccccc2[C@H]2[C@@H](CO)N(C(=O)C3CCCCC3)[C@H]2C#N)cc1,0.141%
19,CCc1nc2c(OCCOc3ccccc3)cccn2c1N(C)C(=O)c1ccc(OC)cc1,-0.197%
20,COc1ccccc1S(=O)(=O)N[C@@H]1CC[C@H](CCn2cc(C3CCCC3)nn2)O[C@H]1CO,-0.101%
21,CCNS(=O)(=O)c1ccc(CCC(=O)N2CCN(c3cc(Cl)ccc3C)CC2)cc1,-0.168%
22,CC(C)NC(=O)Nc1ccc2c(c1)C(=O)N([C@@H](C)CO)C[C@@H](C)[C@H](CN(C)Cc1ccc(-c3ccccc3)cc1)O2,0.764%
23,COc1cccc(-c2nc3nc(C)cc(C)n3c2NC2CCCCC2)c1,-0.154%
24,Cc1ccc(C)c(C(O)c2ncc(-c3cccc4ccccc34)[nH]2)c1 (centres undefined),-0.22%
25,CCOC(=O)[C@H]1Nc2ccc(Cl)cc2[C@@H]2[C@H]1C1CC(c3ccccc31)N2C(=O)OCc1ccccc1 (some centres undefined),-3.61%

row,Compound,activation
1,Nc1nc2c(ncn2[C@@H]2O[C@H](C(=O)N[C@@H](Cc3ccccc3)C(=O)NCc3ccccc3)[C@@H](O)[C@H]2O)c(=O)[nH]1,-0.0025%
2,COc1ccc(-c2ccccc2[C@H]2[C@@H](C#N)N(C(=O)C3CCC3)[C@@H]2CO)cc1,-0.0965%
3,C[C@H]1CN([C@@H](C)CO)C(=O)Cc2cc(NC(=O)Cc3cn(C)c4ccccc34)ccc2O[C@@H]1CN(C)Cc1ccccc1,0.509%
4,Cc1ccc(CSc2nc3[nH]ncc3c(=O)[nH]2)cc1,92.1% (active)
5,O=S1(=O)CCN(C2CCCCCCCCCCC2)CC1,-0.851%
6,COC(=O)C[C@@H]1CC[C@@H]2[C@H](COc3ccc(NC(=O)Nc4cccc(F)c4)cc3C(=O)N2C)O1,59.2% (active)
7,COc1ccc(S(=O)(=O)NCC(=O)NCc2cc(=O)n(C)c(=O)n2C)cc1F,79.6% (active)
8,CC1=C(C(=O)N2CCOCC2)CC(CC(=O)NCc2ccco2)C(=O)N1Cc1ccc(F)cc1 (centres undefined),8.96%
9,COc1ccc(OC)c(C(O)c2ncc(-c3cccc(C(F)(F)F)c3)[nH]2)c1 (centres undefined),-0.085%
10,O=S(=O)(NCC1CC1)c1ccc(F)c(Cl)c1,-0.0605%
11,CNC(=O)C1CN(C(=O)c2cccc(S(=O)(=O)N3CCc4ccccc43)c2)c2ccccc2O1 (centres undefined),-0.207%
12,Cc1cccc(NS(=O)(=O)c2cccc(C(=O)NNC(=O)c3ccccc3O)c2)c1,-0.07%
13,COc1ccc(CN(C)C[C@H]2Oc3c(NC(=O)c4cnccn4)cccc3C(=O)N([C@H](C)CO)C[C@@H]2C)cc1,39% (active)
14,C[C@H]1CN([C@@H](C)CO)C(=O)c2cc(Br)cnc2O[C@H]1CN(C)Cc1cccc(F)c1,87.1% (active)
15,O=Cc1cn(Cc2ccccc2)nc1-c1cccnc1,2.7%
16,C[C@@H]1CN([C@@H](C)CO)C(=O)c2cc(-c3ccccc3F)cnc2O[C@@H]1CN(C)Cc1cccc(F)c1,-0.0955%
17,CO[C@@H]1CN(C)C(=O)c2cc(NS(=O)(=O)c3ccc(C)cc3)ccc2OC[C@H](C)N(Cc2nccs2)C[C@@H]1C,-0.0505%
18,COc1ccc(NC(=O)N(C)C[C@@H]2Oc3c(NS(=O)(=O)c4cn(C)cn4)cccc3C(=O)N([C@H](C)CO)C[C@@H]2C)cc1,-11.1%
19,C[C@@H]1CN([C@H](C)CO)C(=O)c2cccc(NC(=O)c3cnccn3)c2O[C@@H]1CN(C)Cc1ccncc1,-11.9%
20,CCOc1ccc(NC(=O)CC2C(=O)N(c3ccccc3)C(=O)N2CCOC)cc1 (centres undefined),-0.224%
21,Cc1nc(-c2ccc(F)cc2)c(CC(=O)N2CCN(S(=O)(=O)c3ccc(F)cc3)CC2)s1,-0.541%
22,COc1ccc(S(=O)(=O)N2C[C@H](O)COC[C@@H]3O[C@H](CC(=O)NCCN4CCCCC4)CC[C@H]32)cc1,0.128%
23,COc1ccc(NC(=O)CCCOc2ccc(C(C)=O)cc2)cc1S(=O)(=O)N1CCCCC1,-6.06%
24,C[C@H]1CN([C@@H](C)CO)C(=O)Cc2cc(NC(=O)Cn3cnnn3)ccc2O[C@H]1CN(C)Cc1ccc(C(=O)O)cc1,-4.49%
